The subject of test [1] is Quadruplex DNA. Nature of the test: Binding affinity to 22AG G-quadruplex DNA (unknown origin) by fluorescence spectrophotometric analysis. Format: nucleic-acid assay. The procedure, abridged:
(§1)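 Fluorescence titration in 10 mM lithium cacodylate pH 7.2 with 100 mM KCl, 1 cm quartz cell. Ligand at 0.5 μM, excited at 330 or 340 nm, with increasing DNA added (22AG, c-Myc or ds26). Emission over 340/350–650 nm plotted against DNA concentration and fitted by Hill equation to give apparent Ka (1:1).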

For test [2], the species on record is Homo sapiens. Description: Selectivity index, ratio of IC50 for inhibition of ROCK1 (unknown origin) to IC50 for inhibition of ROCK2 (unknown origin).
Test [3] has as its system HeLa. Nature of the test: Induction of double stranded DNA breaks in human HeLa cells assessed as gamma-H2Ax phosphorylation at 2 uM after 24 to 48 hrs by Hoechst 33342 staining-based laser confocal microscopy. The format is functional, cell-based.
In test [4] the target is T1, Rho-associated protein kinase (Homo sapiens) (UniProt O75116+Q13464). Nature of the test: Inhibition of ROCK in human Hela cells assessed as reduction in cell spreading at 2 uM by phalloidin-based immunofluorescence assay. The method, boiled down:
(§2)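 HeLa cells on glass coverslips treated overnight at 2 μM or with DMSO control, then fixed in 4% formaldehyde for 10 min at 37 °C. Actin stained with phalloidin; α-tubulin or anti-phospho-Tyr focal points also labelled, plus DNA. Imaged by confocal microscopy.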

The target of test [5] is T2, Rho-associated protein kinase 2 (Homo sapiens, UniProt O75116). Nature of the test: Inhibition of ROCK2 (unknown origin) by ATP competition assay. The method, boiled down:
(§3)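 Recombinant kinases assayed in duplicate by radioactive filter-binding assay with 33P-ATP; no-compound controls run and each plate validated by Z′. IC50 values determined.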
Target sequence in this assay (O75116 whole entry): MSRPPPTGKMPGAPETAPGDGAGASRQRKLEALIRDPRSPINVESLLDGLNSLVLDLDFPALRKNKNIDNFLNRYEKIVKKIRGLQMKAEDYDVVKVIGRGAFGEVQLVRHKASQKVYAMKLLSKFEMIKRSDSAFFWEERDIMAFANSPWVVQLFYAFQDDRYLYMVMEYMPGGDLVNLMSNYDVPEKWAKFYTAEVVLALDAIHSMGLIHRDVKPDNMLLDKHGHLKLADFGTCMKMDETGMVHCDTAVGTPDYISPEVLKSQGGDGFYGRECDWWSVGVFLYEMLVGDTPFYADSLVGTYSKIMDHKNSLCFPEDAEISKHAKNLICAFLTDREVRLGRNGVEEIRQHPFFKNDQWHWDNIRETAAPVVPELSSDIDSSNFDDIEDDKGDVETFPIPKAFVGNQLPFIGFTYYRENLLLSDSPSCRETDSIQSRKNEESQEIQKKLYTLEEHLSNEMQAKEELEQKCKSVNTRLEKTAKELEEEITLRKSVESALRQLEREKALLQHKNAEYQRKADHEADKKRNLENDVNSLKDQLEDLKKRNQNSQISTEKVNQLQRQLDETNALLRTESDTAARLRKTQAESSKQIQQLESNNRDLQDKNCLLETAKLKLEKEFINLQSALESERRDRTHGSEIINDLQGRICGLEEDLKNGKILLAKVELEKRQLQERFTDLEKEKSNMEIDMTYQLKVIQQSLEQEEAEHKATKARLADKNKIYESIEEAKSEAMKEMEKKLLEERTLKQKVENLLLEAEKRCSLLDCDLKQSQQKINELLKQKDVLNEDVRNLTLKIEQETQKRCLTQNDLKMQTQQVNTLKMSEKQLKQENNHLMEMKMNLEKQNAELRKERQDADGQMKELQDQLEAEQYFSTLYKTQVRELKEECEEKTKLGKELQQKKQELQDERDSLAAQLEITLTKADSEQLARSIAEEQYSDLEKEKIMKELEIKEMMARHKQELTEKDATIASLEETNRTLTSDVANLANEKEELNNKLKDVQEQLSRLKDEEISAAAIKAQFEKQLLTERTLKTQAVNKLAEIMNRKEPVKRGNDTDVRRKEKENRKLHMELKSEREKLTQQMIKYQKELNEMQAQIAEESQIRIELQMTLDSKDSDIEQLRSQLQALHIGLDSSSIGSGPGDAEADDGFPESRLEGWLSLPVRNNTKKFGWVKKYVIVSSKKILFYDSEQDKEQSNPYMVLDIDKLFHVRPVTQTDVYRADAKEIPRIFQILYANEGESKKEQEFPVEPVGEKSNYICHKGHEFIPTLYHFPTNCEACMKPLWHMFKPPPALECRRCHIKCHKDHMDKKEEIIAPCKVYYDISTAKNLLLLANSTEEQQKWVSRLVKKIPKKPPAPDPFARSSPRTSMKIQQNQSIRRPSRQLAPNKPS

Test [6] deals with Rho-associated protein kinase 1 (Homo sapiens, UniProt Q13464). Description: Inhibition of ROCK1 (unknown origin) by ATP competition assay. The procedure, abridged:
as §3

In test [7] the test system is dsDNA. Description: Binding affinity to duplex 26 DNA (unknown origin) by fluorescence spectrophotometric analysis. The format is nucleic-acid assay. The method, boiled down:
as §1

Test [8] concerns Quadruplex DNA. Nature of the test: Binding affinity to 6-FAM labeled human telomeric F21T G-quadruplex DNA assessed as change in melting temperature at 1 uM in K+ rich buffer (10 mM KCl, 90 mM LiCl, 10 mM Li cacodylate) by FRET assay. The format is nucleic-acid assay. The method, boiled down:
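FRET melting in duplicate. Dual-labelled oligo (6-FAM/TAMRA) at 0.2 μM with ligand at 1 μM, in 10 mM Li cacodylate pH 7.2. Buffer was 10 mM KCl + 90 mM LiCl for F21T and 1 mM KCl + 99 mM LiCl for FMycT. Sample annealed 90 °C 5 min, cooled to 4 °C overnight. Equilibrated 5 min at 25 °C, then ramped 0.5 °C/min to 95 °C. FAM read 492/516 nm, normalized; Tm taken at the fitted inflection point.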

Test [9] relates to Quadruplex DNA. Nature of the test: Binding affinity to c-Myc G-quadruplex DNA (unknown origin) by fluorescence spectrophotometric analysis. Format: nucleic-acid assay. The procedure, abridged:
as §1

In test [10] the test system is HeLa. Description: Induction of double stranded DNA breaks in human HeLa cells assessed as gamma-H2Ax phosphorylation at 1 uM after 24 to 48 hrs by Hoechst 33342 staining-based laser confocal microscopy. The format is functional, cell-based.
Test [11] relates to HeLa. Description: Cytotoxicity against human HeLa cells assessed as reduction in organization of stress fibers at 1 uM after 24 to 48 hrs by Hoechst 33342 staining-based laser confocal microscopy. The format is functional, cell-based.
For test [12], the system named is dsDNA. Nature of the test: Binding affinity to duplex 26 DNA (unknown origin) assessed as change in melting temperature at 1 uM by FRET. The format is nucleic-acid assay.
The target of the next test is T3, Myotonin-protein kinase (Homo sapiens, UniProt Q09013).
T3 sequence (Q09013 whole entry): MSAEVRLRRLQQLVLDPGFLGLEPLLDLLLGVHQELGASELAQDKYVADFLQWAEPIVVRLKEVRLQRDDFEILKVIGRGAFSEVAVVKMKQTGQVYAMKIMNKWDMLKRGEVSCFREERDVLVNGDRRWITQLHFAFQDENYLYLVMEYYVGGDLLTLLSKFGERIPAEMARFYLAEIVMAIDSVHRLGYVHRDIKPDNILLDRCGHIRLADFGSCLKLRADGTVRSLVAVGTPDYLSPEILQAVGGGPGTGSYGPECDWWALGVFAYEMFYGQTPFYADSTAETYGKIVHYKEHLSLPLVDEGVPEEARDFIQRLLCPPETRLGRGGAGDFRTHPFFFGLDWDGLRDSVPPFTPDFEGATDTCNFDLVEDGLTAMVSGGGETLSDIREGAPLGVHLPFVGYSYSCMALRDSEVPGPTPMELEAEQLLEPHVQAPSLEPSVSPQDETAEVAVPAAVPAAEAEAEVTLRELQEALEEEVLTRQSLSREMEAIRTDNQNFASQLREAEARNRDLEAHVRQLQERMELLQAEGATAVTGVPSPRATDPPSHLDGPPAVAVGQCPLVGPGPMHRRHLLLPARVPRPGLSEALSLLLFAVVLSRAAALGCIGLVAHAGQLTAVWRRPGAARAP
Nature of the test: Inhibition of DMPK (unknown origin) by ATP competition assay. The procedure, abridged:
as §3

In test [13] the target is T1, Rho-associated protein kinase (Homo sapiens). Description: Inhibition of ROCK in human Hela cells assessed as formation of long neurite-like extensions at 2 uM by phalloidin-based immunofluorescence assay. Format: cell-based. The procedure, abridged:
as §2

The species named for test [14] is Homo sapiens. Nature of the test: Selectivity index, ratio of IC50 for inhibition of DMPK (unknown origin) to IC50 for inhibition of ROCK2 (unknown origin).
Test [15] has as its system HeLa. Description: Antiproliferative activity against human HeLa cells after 72 hrs by MTS assay. Format: functional, cell-based. The method, boiled down:
(§4)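 Cells seeded at day 0 in 96-well plates, serial compound dilutions added at day 1; viable cells read 72 h after drug addition by MTS tetrazolium assay, in triplicate. IC50 taken as concentration halving cell growth. One first trial, then two additional experiments on selected compounds.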

For the next test, the system named is A-375. Description: Antiproliferative activity against human A375 cells after 72 hrs by MTS assay. The format is functional, cell-based. The settings on record: A-375, 72 h. The method, boiled down: as §4
On the technique in general: Tetrazolium assays rely on reduction of a dye to a coloured formazan, in cell work by metabolically active cells.

For a further test, the system named is A-431. Description: Antiproliferative activity against human A431 cells after 72 hrs by MTS assay. The settings on record: A-431, 72 h. Format: functional, cell-based. The method, boiled down:
as §4

The next test has as its system U-87 MG. Description: Antiproliferative activity against human U87 cells after 72 hrs by MTS assay. Format: functional, cell-based, U-87MG ATCC. The method, boiled down:
as §4

The next test has as its system M21. Description: Antiproliferative activity against human M21 cells after 72 hrs by MTS assay. The format is functional, cell-based. Particulars: M21, 72 h. The method, boiled down: as §4
For test [16], the target named is T2, Rho-associated protein kinase 2. Description: Inhibition of ROCK2 in human HeLa cells assessed as reduction in MYPT1 phosphorylation at Thr853 at 2 uM after 3 hrs by immunofluorescence assay. Format: cell-based. The procedure, abridged: (§5)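 HeLa cells treated 3 h at 2 or 5 μM, with Y-27632 and untreated controls, then formaldehyde-fixed. Phospho-MYPT1 Thr853 or phospho-cofilin Ser3 immunostained with DNA. Confocal 0.5 μm slices plus z-projection, with acquisition settings fixed from the control.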
Target sequence in this assay (O75116 whole entry, looked up): as the sequence (O75116 whole entry) above

For test [17] the target is unchanged. Nature of the test: Inhibition of ROCK2 in human HeLa cells assessed as reduction in cofilin phosphorylation at Ser3 at 2 uM after 3 hrs by immunofluorescence assay. The format is cell-based. The procedure, abridged:
as §5
Target sequence in this assay (O75116 whole entry, looked up): as the sequence (O75116 whole entry) above

Active and inactive are the calls of the source. No cut-off for these calls is given here.

The IC50 is the point on the concentration scale where inhibition reaches its midpoint. Read a low IC50 as greater potency. As usually defined, the ΔTm is the change in melting temperature against a reference sample.

Chain of Rho-associated protein kinase 1 (Q13464 whole entry): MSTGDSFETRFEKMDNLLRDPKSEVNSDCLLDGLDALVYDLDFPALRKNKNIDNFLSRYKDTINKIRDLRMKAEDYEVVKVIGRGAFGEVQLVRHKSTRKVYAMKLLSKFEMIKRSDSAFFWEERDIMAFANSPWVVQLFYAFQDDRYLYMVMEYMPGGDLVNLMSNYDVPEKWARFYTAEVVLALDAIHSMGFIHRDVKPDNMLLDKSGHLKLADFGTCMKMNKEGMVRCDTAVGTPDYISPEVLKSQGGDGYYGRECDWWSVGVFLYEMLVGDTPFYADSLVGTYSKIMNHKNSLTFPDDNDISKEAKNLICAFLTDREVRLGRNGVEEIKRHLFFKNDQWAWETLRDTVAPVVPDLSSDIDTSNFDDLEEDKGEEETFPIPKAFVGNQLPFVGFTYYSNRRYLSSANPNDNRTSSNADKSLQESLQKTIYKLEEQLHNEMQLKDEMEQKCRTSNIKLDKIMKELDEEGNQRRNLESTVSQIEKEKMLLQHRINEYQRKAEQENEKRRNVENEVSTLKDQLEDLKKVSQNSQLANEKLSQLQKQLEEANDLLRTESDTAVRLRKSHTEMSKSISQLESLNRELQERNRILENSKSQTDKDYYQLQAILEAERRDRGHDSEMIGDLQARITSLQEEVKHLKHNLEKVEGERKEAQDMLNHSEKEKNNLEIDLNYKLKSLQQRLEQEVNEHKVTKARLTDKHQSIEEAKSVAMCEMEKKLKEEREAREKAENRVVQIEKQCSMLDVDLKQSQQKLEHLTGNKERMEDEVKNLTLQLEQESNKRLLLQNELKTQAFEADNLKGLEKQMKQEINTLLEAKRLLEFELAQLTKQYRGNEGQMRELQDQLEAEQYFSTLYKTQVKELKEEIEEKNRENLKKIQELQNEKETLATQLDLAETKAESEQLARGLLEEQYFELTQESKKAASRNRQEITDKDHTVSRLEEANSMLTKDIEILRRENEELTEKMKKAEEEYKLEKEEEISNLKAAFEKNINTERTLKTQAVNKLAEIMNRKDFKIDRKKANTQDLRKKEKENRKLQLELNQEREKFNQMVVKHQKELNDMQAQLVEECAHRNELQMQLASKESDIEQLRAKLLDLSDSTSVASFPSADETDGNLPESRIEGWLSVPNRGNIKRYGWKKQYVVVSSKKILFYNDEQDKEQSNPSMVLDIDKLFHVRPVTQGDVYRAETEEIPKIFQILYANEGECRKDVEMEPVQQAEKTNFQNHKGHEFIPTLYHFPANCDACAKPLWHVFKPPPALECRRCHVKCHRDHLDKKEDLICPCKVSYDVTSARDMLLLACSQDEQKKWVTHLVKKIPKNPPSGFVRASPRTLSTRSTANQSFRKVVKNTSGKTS
T1 sequence (O75116 whole entry, looked up): as the sequence (O75116 whole entry) above
T1 sequence (Q13464 whole entry, looked up): as the sequence (Q13464 whole entry) above

For the molecule `CN(C)CCOc1cc(-c2ncc(-c3cccc(-c4cnco4)n3)o2)nc(-c2ncc(-c3cccc(-c4cnco4)n3)o2)c1`, the Activity result in the test on Quadruplex DNA [1] and in the test with Quadruplex DNA [9] was “Dose-dependent effect” in each case. The Ka with Quadruplex DNA [1] amounted to 2.5 ×10⁶ /M; in the test with dsDNA [7], 1 ×10⁶ /M; in the test with Quadruplex DNA [9], 22 ×10⁶ /M. In addition, the Ratio IC50 in the test listed under Homo sapiens [2] and in the test listed under Homo sapiens [14] was more than 50 each time. Further, the result in the test on HeLa [3], in the test with HeLa [10] and in the test with dsDNA [12] was inactive. Moreover, the inhibition entry in [4] and in [13] was “Active” each time. The values for the half-inhibitory concentration (IC50) (in test [5]; in [6]; on Myotonin-protein kinase) were 20 nM, more than 1000 nM and more than 1000 nM, respectively. Further, in the test with Quadruplex DNA [8], the shift in melting temperature (ΔTm) was in the range of 6 to 9 °C. The outcome with HeLa [11] was Active.

Consider `c1cc(-c2cnco2)nc(-c2cnc(-c3cccc(-c4cccc(-c5ncc(-c6cccc(-c7cnco7)n6)o5)n4)n3)o2)c1`, for which the 50% inhibitory concentration (IC50) is 134 nM with HeLa [15]; 592 nM in the test with A-375; 541 nM in the test with A-431; 246 nM in the test on U-87 MG; 1580 nM in the test with M21; 851 nM in [5]. Also, the IC50 (in test [6]; at Myotonin-protein kinase) was more than 1000 nM throughout. Besides, the Activity entry in the test on Quadruplex DNA [1] and with Quadruplex DNA [9] was “Dose-dependent effect” throughout. In addition, the Ka in the test on Quadruplex DNA [1] was found to be 3.9 ×10⁶ /M; with dsDNA [7], 3 ×10⁶ /M; with Quadruplex DNA [9], 16 ×10⁶ /M. The Ratio IC50 in the test listed under Homo sapiens [2] and in the test listed under Homo sapiens [14] was 1.4 throughout. Moreover, the result in the test on HeLa [3], in the test with HeLa [10] and in the test with dsDNA [12] was inactive. Besides, the inhibition result in test [4], in [16], in test [13] and in [17] was “Active” in each case. Besides, in the test with Quadruplex DNA [8], the ΔTm was 6 to 9 °C. Moreover, the outcome with HeLa [11] was Active.

With `c1cc(-c2cnco2)nc(-c2cnc(-c3cccc(-c4ncc(-c5cccc(-c6cnco6)n5)o4)n3)o2)c1`, the IC50 was 257 nM with HeLa [15]; 440 nM in the test with A-375; 645 nM in the test on A-431; 440 nM in the test with U-87 MG; 1560 nM in the test with M21; 29 nM in test [5]. Besides, the IC50 (in test [6]; at Myotonin-protein kinase) was more than 1000 nM each time. Moreover, the Activity result in the test with Quadruplex DNA [1] and with Quadruplex DNA [9] was “Dose-dependent effect” in each case. For the same molecule, the results for the Ka with Quadruplex DNA [1], with dsDNA [7] and with Quadruplex DNA [9] were 6.7 ×10⁶ /M, 0.9 ×10⁶ /M and 19 ×10⁶ /M, respectively. Further, the Ratio IC50 in the test filed under Homo sapiens [2] and in the test listed under Homo sapiens [14] was more than 50 in each case. Further, the result in the test on HeLa [3], with HeLa [10] and with dsDNA [12] was inactive. Moreover, the inhibition entry in test [4], in test [16], in [13] and in test [17] was “Active” in each case. In addition, in the test on Quadruplex DNA [8], the ΔTm was in the range of 6 to 9 °C. The outcome with HeLa [11] was Active.
